# Cl transport mod: modulators of human KCC2 chloride dependent transport | AID 1456 | Q9H2X9 | hit rate 2.2% among 190,000 | B-score of Tl+ flux slope (higher = more flux/activation; lower = inhibition) at 10 µM | KCC2 cells, thallium flux FluoZin-2 fluorescence;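 active means thallium flux slope and its plate-corrected score both differing from the plate sample mean at a set confidence after two filtering rounds, in either direction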;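 further: slope of fluorescence scaled to starting intensity during 10 to 20 s after thallium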
# Mdm2 ligase inh: inhibitors of human Mdm2 E3 ubiquitin ligase; Q00987; cell-based MDM2 ubiquitination luciferase reporter, 2 h; 0 = plate control, 100 = twice control, blank-subtracted; signal enhancement, % at 5 µM; hit rate 0.11% among 210,000;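 active means signal enhancement of 30% or more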;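 further: luminescence tracks abundance of the self-degrading MDM2-luciferase fusion protein; higher signal means inhibition of MDM2 E3 ligase activity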
#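 Timing – 2 h compound exposure at 37 °C · Assay system – mammalian cells stably expressing self-ubiquitinating, self-degrading MDM2 E3–luciferase fusion · Amount – 2000 cells seeded into each well · Measure – % luminescence enhancement versus blank-corrected plate control mean · Measured by – SteadyLite luminescence, 15 min reagent step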
# PKD1 kinase inh: inhibitors of human PKD1 kinase. PKD1 kinase fluorescence polarization assay. inhibition, % (test concentration not listed). AID 797. hit rate 0.056% among 200,000; in the data active means inhibition above about 50%
# Redox H2O2 prof: compounds producing H2O2 with reducing agent – biochemical, NIH compound library profiling, artefact control for MLSCN library redox annotation, primary screen | DTT-dependent redox cycling H2O2, phenol red/HRP absorbance; 100% = 100 µM peroxide control, 0% = buffer | activation, % at 10 µM | hit rate 0.03% among 200,000;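 active means activation of at least 50% relative to the plate's high and low controls in the primary single-dose screen; inactive means activation below 50%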;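 further: compound incubated with DTT at 0.8 mM final as the reducing agent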
# ROMK mod: modulates human ROMK potassium channel activity; AID 1918; B-score at 10 µM; P48048; hit rate 2% among 130,000; Tet-inducible ROMK, thallium flux fluorescence; actives lie on both sides;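 active means signal ratio slope over the read window, or its plate-corrected B-score, at least 3 SD from the plate mean, either direction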;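 further: B-score of the F/F0 ratio slope over 7 to 12 s after thallium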
# Target sequence (P48048 whole entry, looked up): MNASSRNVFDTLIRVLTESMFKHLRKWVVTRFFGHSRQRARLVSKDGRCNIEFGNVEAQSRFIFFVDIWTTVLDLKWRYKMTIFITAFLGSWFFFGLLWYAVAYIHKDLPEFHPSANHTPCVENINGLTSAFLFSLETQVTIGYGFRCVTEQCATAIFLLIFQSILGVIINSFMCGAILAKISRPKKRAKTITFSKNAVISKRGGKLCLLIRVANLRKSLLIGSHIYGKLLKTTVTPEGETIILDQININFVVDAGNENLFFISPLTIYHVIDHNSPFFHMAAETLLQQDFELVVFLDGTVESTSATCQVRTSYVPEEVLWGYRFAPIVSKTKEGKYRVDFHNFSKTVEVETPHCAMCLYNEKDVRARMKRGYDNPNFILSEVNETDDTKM
# p97 inhibitor: human p97 ATPase inhibition; recombinant p97 ATPase, Kinase-Glo ATP luminescence, 3 h; inhibition, % at 8 µM; AID 1481; P55072; hit rate 0.42% among 220,000; in the data active means inhibition above about 15%
# KCC2 sec1: confirmation of human KCC2 transport modulators; normalised thallium flux (F/F0 slope) at 10 µM; shares compounds with Cl transport mod; hit rate 15% among 3,700; HEK293-KCC2, thallium flux, FluoZin2 fluorescence; active compounds read high; AID 1713;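 active means thallium flux slope above the same plate's solvent-only control mean plus 3 SD; inconclusive means the two replicate wells disagree; inactive means no significant difference from solvent-only control wells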
# KCC2 bumet counter: thallium flux persisting under bumetanide in KCC2 cells, counter-screen secondary assay. AID 1714. normalized thallium flux at 10 µM. HEK293-KCC2 + bumetanide/ouabain, thallium flux FluoZin2; active compounds read high. hit rate 49% among 3,700. shares compounds with Cl transport mod;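 active means thallium entry rate above the same plate's blocked-transporter control wells by more than 3 SD; inconclusive means the two repeat wells disagree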;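 further: raw slope of fluorescence over initial fluorescence between 10 and 20 s after thallium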
# KCC2 secondary2: KCC2 (human) modulation, second secondary assay; shares compounds with Cl transport mod; AID 1715; hit rate 23% among 3,700; normalized thallium flux at 10 µM; HEK293-KCC2, thallium flux FluoZin2 fluorescence; actives lie on both sides; F/F0 rise rate, 10–20 s post-thallium;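 active means thallium flux slope more than 3 SD above or below the plate's solvent-only control mean, mostly below; inconclusive means the two repeat wells disagreed; inactive means no significant shift from solvent-only controls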
# HEK293 Tl flux: counter-screen for KCC2 modulators: effect in parental HEK293 cells; hit rate 46% among 3,700; thallium flux FluoZin2, ouabain; baseline-ratio fluorescence slope, 10–20 s after thallium; thallium flux rate (normalised fluorescence) at 10 µM; shares compounds with Cl transport mod;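 active means thallium flux rate significantly above the same plate's solvent-only control wells, beyond their mean plus 3 SD; inconclusive means the two replicate wells gave conflicting results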
# KCC2 ouabain: modulates human KCC2 on retest with ouabain. shares compounds with Cl transport mod. HEK293-KCC2, thallium flux FluoZin2 fluorescence; bidirectional: low = inhibitor, high = activator. raw Tl+ flux slope (below DMSO = inhibition, above = activation) at 10 µM. hit rate 48% among 3,700;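 active means thallium flux slope beyond 3 SD from same-plate DMSO control mean in most replicates, usually higher, sometimes lower; inconclusive means repeat tests gave conflicting results; inactive means no significant difference from controls in most replicates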;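 further: slope of initial-normalized fluorescence between seconds 10 and 20 after thallium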
# HEK counter2: acts in parental HEK cells, second KCC2 counter-screen; hit rate 33% among 3,700; thallium flux slope at 10 µM; HEK293 parental, thallium flux FluoZin-2 fluorescence slope; shares compounds with Cl transport mod;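 active means thallium flux slope above the same plate's solvent-control mean plus 3 SD in both duplicate wells; inconclusive means duplicate wells that disagreed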;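 further: run without ouabain in cells lacking the KCC2 cotransporter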
# A number is an active result; n = inactive; u = inconclusive; x = not tested or not shown. In the library only some 3.4% were active in any assay of this set; here they are far more common.
SMILES,Cl transport mod,Mdm2 ligase inh,PKD1 kinase inh,Redox H2O2 prof,ROMK mod,p97 inhibitor,KCC2 sec1,KCC2 bumet counter,KCC2 secondary2,HEK293 Tl flux,KCC2 ouabain,HEK counter2
COCCN1Cc2cccc(C(=O)Nc3c(C)cccc3C)c2C1=O,n,n,n,n,x,n,x,x,x,x,x,x
COc1ccccc1-c1cc(C(=O)N2CCCc3ccccc32)no1,-3.9,n,n,n,n,n,n,n,n,u,0.016,n
CCOC(=O)C1CCN(C(=O)Nc2cc(Cl)cc(Cl)c2)CC1,n,n,x,x,n,n,x,x,x,x,x,x
CCn1c(CCNC(=O)c2cccs2)nnc1SCC(=O)Nc1nc(-c2ccccc2)cs1,-3.2,x,n,n,x,n,n,n,u,n,0.014,n
Cc1cc(C)nc(SCc2ccc(C(=O)NN=C3CCCC3)cc2)n1,n,n,n,n,n,n,x,x,x,x,x,x
Cc1n[nH]c(=O)nc1N/N=C/c1ccc(O)c([N+](=O)[O-])c1,n,n,n,n,x,n,x,x,x,x,x,x
Cc1ccc(-c2n[nH]c(=O)c3ccccc23)cc1S(=O)(=O)NCCN1CCOCC1,n,n,n,n,n,n,n,0.0087,n,0.0088,n,u
O=C(OC(C(=O)NC1CCCC1)c1ccncc1)C1=Cc2ccccc2OC1 (centres undefined),-4.33,n,n,n,x,n,n,n,n,n,0.0161,n
CCOC(=O)C(CC)/C(C)=N\NC(=O)CCC(=O)Nc1ccc(Cl)cc1Cl (centres undefined),n,n,n,n,n,n,x,x,x,x,x,x
CCOC(=O)c1[nH]c2c(c1C)C(=O)CC(c1ccc(OC)c(OC)c1)C2 (centres undefined),n,n,n,n,n,n,x,x,x,x,x,x
CCCOc1ccc(N2C(=O)CC(N3CCC(c4nc5ccccc5o4)CC3)C2=O)cc1 (centres undefined),n,n,n,n,n,n,x,x,x,x,x,x
CNC(=S)N(Cc1cc2cc(OC)c(OC)cc2[nH]c1=O)C1CCCC1,-4.2,n,n,n,n,n,n,n,n,u,n,n
COc1ccc(NS(=O)(=O)c2ccc(-n3nnc4ccccc43)c([N+](=O)[O-])c2)cc1,n,n,n,n,x,n,x,x,x,x,x,x
O=C(NC1CCCCC1)c1sc(=S)n2c1[nH]c(=O)c1ccccc12,8.7,n,n,n,n,n,n,0.033,0.041,0.025,0.035,0.027
NS(=O)(=O)c1ccc(NC(=O)/C=C/c2cccs2)cc1,n,x,x,x,x,n,x,x,x,x,x,x
COc1ccccc1C/C(N)=N/OC(=O)c1ccc(C)c([N+](=O)[O-])c1,x,n,n,n,x,n,x,x,x,x,x,x
O=C(Cn1nc(-c2ccc(Cl)cc2)ccc1=O)N1CCN(c2ccccc2)CC1,x,n,n,n,n,n,n,n,n,n,u,n
Cc1cc2cc(C=O)c(Cl)nc2cc1C,x,n,n,n,x,n,x,x,x,x,x,x
CCn1c(=N)n(CC(O)c2ccco2)c2ccccc21 (centres undefined),n,n,n,n,x,n,x,x,x,x,x,x
O=C(NC(=O)c1ccncc1)NC(c1ccccc1)c1ccccc1,-4.8,n,n,n,x,n,n,n,n,u,n,n
CC(C)n1c(O)c(N=NC(=O)C2COc3ccccc3O2)c2ccccc21 (centres undefined),10,n,n,n,n,n,n,0.0275,n,0.0299,0.0306,0.0259
CC(C)CC(=O)NC(=S)Nc1cc(C(F)(F)F)ccc1N1CCOCC1,n,n,n,n,x,n,x,x,x,x,x,x
Cc1ccc(Cl)cc1N1CCN(C(=O)Cc2csc(Nc3nc(=S)[nH]c4ccccc34)n2)CC1,18.8,n,n,n,n,n,0.0128,0.0533,u,0.0316,0.0543,0.014
COC(=O)c1ccccc1NC(=O)CSc1ccc(C)cc1,-4.3,n,n,n,n,n,n,u,n,n,n,n
Cc1onc(-c2ccccc2)c1C(=O)NNC(=S)NC(=O)/C=C/c1ccccc1,6.3,n,n,n,x,n,0.013,0.037,n,0.017,0.035,0.012
SMILES,Cl transport mod,Mdm2 ligase inh,PKD1 kinase inh,Redox H2O2 prof,ROMK mod,p97 inhibitor,KCC2 sec1,KCC2 bumet counter,KCC2 secondary2,HEK293 Tl flux,KCC2 ouabain,HEK counter2
CC(C)(C)SCCNC(=O)/C=C/c1cccc([N+](=O)[O-])c1,3.7,n,n,n,n,n,n,n,n,n,n,n
Cc1ccc(OCCn2cc(/C=C3\C(=O)NN(c4ccccc4)C3=O)c3ccccc32)cc1,n,n,n,n,n,n,x,x,x,x,x,x
O=C(Nc1nc2ccccc2s1)C1CCCN1S(=O)(=O)c1ccc(Cl)cc1 (centres undefined),x,n,n,n,x,n,n,n,n,n,n,n
CCN(CC)CCn1c(=S)[nH]c2ccccc2c1=O,n,n,n,n,x,n,x,x,x,x,x,x
O=[N+]([O-])c1cc(S(=O)(=O)Nc2cccc(C(F)(F)F)c2)ccc1-n1nnc2ccccc21,-3.2,n,n,n,n,n,n,n,n,n,0.015,u
Cc1csc(N(C)C(=O)CSc2nnc(COc3cccc4ccccc34)o2)n1,x,n,n,n,x,n,n,n,n,n,0.015,n
CCCOc1ccc(C2C(C(=O)c3ccco3)=C(O)C(=O)N2CCN2CCOCC2)cc1OC (centres undefined),x,n,n,n,n,n,x,x,x,x,x,x
O=C(CCCn1c(=O)[nH]c2cc(Cl)ccc2c1=O)NCC1CCCO1 (centres undefined),8.55,n,n,n,n,n,n,n,n,n,n,u
O=c1nc(NCc2ccccc2Cl)cn[nH]1,n,n,n,n,x,n,x,x,x,x,x,x
CC(Sc1nnnn1C)C(=O)Nc1ccccc1 (centres undefined),n,n,n,n,n,n,x,x,x,x,x,x
Cc1cccc(NC(=S)N/N=C/c2cccn2Cc2ccc(F)cc2)c1,6.26,n,n,n,n,n,n,0.00879,u,n,n,n
S=c1nc(-c2ccccc2)[nH]c2ccc(Br)cc12,107,n,x,x,x,n,0.025,0.12,0.099,0.11,0.11,0.096

# High-throughput results deposited in PubChem by several laboratories.
